Assay results from ChEMBL document CHEMBL5705890, “Antitumor activity of an allosteric inhibitor of centromere-associated protein-E” (Proc Natl Acad Sci U S A, 2010).

Key:
Format in all cases: functional
NCI-H209 = assay: Anticancer activity against human NCI-H209 cells assessed as cell growth inhibition measured after 72 hrs by DAPI staining based analysis
SW684 = assay: Anticancer activity against human SW684 cells assessed as cell growth inhibition measured after 72 hrs by DAPI staining based analysis
NCI-H1299 [1] = assay: Antitumor activity against human NCI-H1299 cells in xenograft model assessed as difference between median time to endpoint time of treated versus control group at 62.5 mg/kg
BPH-1 = assay: Anticancer activity against human BPH-1 cells assessed as cell growth inhibition measured after 72 hrs by DAPI staining based analysis
In short: (§1)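 Cells were seeded, and DNA content at 24 h after seeding (T0) was read by imaging of fixed, DAPI-stained cells. Cells were then exposed to a range of drug concentrations for a further 72 h (T72) and DNA content was read again. T72 values were normalized to T0, and GI50 was taken from curve fits as the concentration giving 50% growth inhibition relative to T0 and Ymax.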

BHT-101 = assay: Anticancer activity against human BHT-101 cells assessed as cell doubling measured for 72 hrs by DAPI staining based analysis
[2] = Anticancer activity against human CML-T1 cells assessed as cell doubling measured for 72 hrs by DAPI staining based analysis
SW872 = assay: Anticancer activity against human SW872 cells assessed as cell growth inhibition measured after 72 hrs by DAPI staining based analysis
NCI/ADR-RES = assay: Anticancer activity against human NCI/ADR-RES cells assessed as cell growth inhibition measured after 72 hrs by DAPI staining based analysis
[3] = Antitumor activity against human MV-522 cells in xenograft model assessed as tumor growth delay at 125 mg/kg relative to control
NCI-H157 = assay: Anticancer activity against human NCI-H157 cells assessed as cell doubling measured for 72 hrs by DAPI staining based analysis
SW 954 = assay: Anticancer activity against human SW 954 cells assessed as cell growth inhibition measured after 72 hrs by DAPI staining based analysis
SF-539 = assay: Anticancer activity against human SF-539 cells assessed as cell doubling measured for 72 hrs by DAPI staining based analysis
HEC-1B cell line = assay: Anticancer activity against human HEC-1B cells assessed as cell doubling measured for 72 hrs by DAPI staining based analysis
H4 = assay: Anticancer activity against human H4 cells assessed as cell doubling measured for 72 hrs by DAPI staining based analysis
FaDu = assay: Anticancer activity against human FaDu cells assessed as cell growth inhibition measured after 72 hrs by DAPI staining based analysis
In short: (§2)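 Cells seeded, DAPI-stained DNA content of fixed cells read by imaging 24 h after seeding (T0), and again after a further 72 h exposure to a range of drug concentrations (T72). T72 values were normalized to T0. Curve fits gave the concentration producing 50% growth inhibition relative to T0 and Ymax (GI50).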

NCI-H526 = assay: Anticancer activity against human NCI-H526 cells assessed as cell doubling measured for 72 hrs by DAPI staining based analysis
SCC-25 = assay: Anticancer activity against human SCC-25 cells assessed as cell growth inhibition measured after 72 hrs by DAPI staining based analysis
ES-2 = assay: Anticancer activity against human ES2 cells assessed as cell growth inhibition measured after 72 hrs by DAPI staining based analysis; in short: as §2
A101D = assay: Anticancer activity against human A101D cells assessed as cell doubling measured for 72 hrs by DAPI staining based analysis
CAL-62 = assay: Anticancer activity against human CAL-62 cells assessed as cell growth inhibition measured after 72 hrs by DAPI staining based analysis; in short: as §1
NCI-H358 = assay: Anticancer activity against human NCI-H358 cells assessed as cell growth inhibition measured after 72 hrs by DAPI staining based analysis
DU-145 = assay: Anticancer activity against human DU-145 cells assessed as cell doubling measured for 72 hrs by DAPI staining based analysis
[4] = Anticancer activity against human SKO-007 cells assessed as cell growth inhibition measured after 72 hrs by DAPI staining based analysis
COLO 205 = assay: Anticancer activity against human COLO 205 cells assessed as cell doubling measured for 72 hrs by DAPI staining based analysis
NCI-H630 = assay: Anticancer activity against human NCI-H630 cells assessed as cell growth inhibition measured after 72 hrs by DAPI staining based analysis
RD [5] = assay: Anticancer activity against human RD cells assessed as cell growth inhibition measured after 72 hrs by DAPI staining based analysis
SW-403 = assay: Anticancer activity against human SW403 cells assessed as cell doubling measured for 72 hrs by DAPI staining based analysis
MV4-11 = assay: Anticancer activity against human MV4-11 cells assessed as cell doubling measured for 72 hrs by DAPI staining based analysis
MDA-MB-175-VII = assay: Anticancer activity against human MDA-MB-175-VII cells assessed as cell growth inhibition measured after 72 hrs by DAPI staining based analysis
HCC1143 = assay: Anticancer activity against human HCC1143 cells assessed as cell growth inhibition measured after 72 hrs by DAPI staining based analysis; in short: as §2
SK-LMS-1 = assay: Anticancer activity against human SK-LMS-1 cells assessed as cell growth inhibition measured after 72 hrs by DAPI staining based analysis
HT-1376 = assay: Anticancer activity against human HT-1376 cells assessed as cell growth inhibition measured after 72 hrs by DAPI staining based analysis
NCI-H1299 [6] = assay: Anticancer activity against human NCI-H1299 cells assessed as cell doubling measured for 72 hrs by DAPI staining based analysis
MDA-MB-453 = assay: Anticancer activity against human MDA-MB-453 cells assessed as cell growth inhibition measured after 72 hrs by DAPI staining based analysis
BE(2)-C = assay: Anticancer activity against human BE2C cells assessed as cell doubling measured for 72 hrs by DAPI staining based analysis
RD [7] = assay: Anticancer activity against human RD cells assessed as cell doubling measured for 72 hrs by DAPI staining based analysis
MDA-MB-231 = assay: Anticancer activity against human MDA-MB-231 cells assessed as cell growth inhibition measured after 72 hrs by DAPI staining based analysis
SK-UT-1 = assay: Anticancer activity against human SK-UT-1 cells assessed as cell growth inhibition measured after 72 hrs by DAPI staining based analysis
[8] = Anticancer activity against human COLO-704 cells assessed as cell doubling measured for 72 hrs by DAPI staining based analysis
C3A = assay: Anticancer activity against human C3A cells assessed as cell doubling measured for 72 hrs by DAPI staining based analysis
DU-4475 = assay: Anticancer activity against human DU-4475 cells assessed as cell growth inhibition measured after 72 hrs by DAPI staining based analysis; in short: as §2
HT-29 = assay: Antitumor activity against human HT-29 cells in xenograft model assessed as difference between median time to endpoint time of treated versus control group at 125 mg/kg

GI50 (NCI-H209): 20 nM
GI50 (SW684): 5020 nM
GI50 (SW872): 37 nM
GI50 (NCI-H358): 18 nM
GI50 (NCI-H630): 47 nM
GI50 (MDA-MB-175-VII): 23 nM
GI50 (HCC1143): 27 nM
GI50 (SK-LMS-1): 30 nM
GI50 (HT-1376): 33 nM
GI50 (MDA-MB-453): 27 nM
GI50 (MDA-MB-231): 5020 nM
GI50 (SK-UT-1): 23 nM
SMILES: CC(C)Oc1ccc(C(=O)N[C@H](CNC(=O)CN(C)C)Cc2ccc(-c3cn4cccc([C@H](C)O)c4n3)cc2)cc1Cl [GSK-923295A]
Time (NCI-H1299 [1]): 3.3 days
GI50 (BPH-1): 52 nM
Activity (BHT-101): 2.09
Activity [2]: 2.88
GI50 (NCI/ADR-RES): 3960 nM
Activity [3]: 104%
Activity (NCI-H157): 2.6
GI50 (SW 954): 22 nM
Activity (SF-539): 2.08
Activity (HEC-1B cell line): 2.04
Activity (H4): 2.64
GI50 (FaDu): 32 nM
Activity (NCI-H526): 1.49
GI50 (SCC-25): 23 nM
GI50 (ES-2): 30 nM
Activity (A101D): 1.36
GI50 (CAL-62): 30 nM
Activity (DU-145): 2.25
GI50 [4]: 60 nM
Activity (COLO 205): 3.3
GI50 (RD [5]): 28 nM
Activity (SW-403): 1.12
Activity (MV4-11): 1.79
Activity (NCI-H1299 [6]): 2.78
Activity (BE(2)-C): 2.28
Activity (RD [7]): 2.56
Activity [8]: 2.48
Activity (C3A): 2.23
GI50 (DU-4475): 147 nM
Time (HT-29): 18 days
